Hits are enriched below; roughly 2.2% of the tested compounds scored in any of these assays.
E coli RNAP: inhibitors of Escherichia coli RNA polymerase. E. coli RNA polymerase, fluorescence transcription assay. AID 559. P0A8V2. inhibition, %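 (tested at 10 µM)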. 0.2% of 62,000 active; in the data active means inhibition above about 20%;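 further: 0% = enzyme without compound and 100% = no enzyme blank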
Target sequence (P0A8V2 whole entry, looked up): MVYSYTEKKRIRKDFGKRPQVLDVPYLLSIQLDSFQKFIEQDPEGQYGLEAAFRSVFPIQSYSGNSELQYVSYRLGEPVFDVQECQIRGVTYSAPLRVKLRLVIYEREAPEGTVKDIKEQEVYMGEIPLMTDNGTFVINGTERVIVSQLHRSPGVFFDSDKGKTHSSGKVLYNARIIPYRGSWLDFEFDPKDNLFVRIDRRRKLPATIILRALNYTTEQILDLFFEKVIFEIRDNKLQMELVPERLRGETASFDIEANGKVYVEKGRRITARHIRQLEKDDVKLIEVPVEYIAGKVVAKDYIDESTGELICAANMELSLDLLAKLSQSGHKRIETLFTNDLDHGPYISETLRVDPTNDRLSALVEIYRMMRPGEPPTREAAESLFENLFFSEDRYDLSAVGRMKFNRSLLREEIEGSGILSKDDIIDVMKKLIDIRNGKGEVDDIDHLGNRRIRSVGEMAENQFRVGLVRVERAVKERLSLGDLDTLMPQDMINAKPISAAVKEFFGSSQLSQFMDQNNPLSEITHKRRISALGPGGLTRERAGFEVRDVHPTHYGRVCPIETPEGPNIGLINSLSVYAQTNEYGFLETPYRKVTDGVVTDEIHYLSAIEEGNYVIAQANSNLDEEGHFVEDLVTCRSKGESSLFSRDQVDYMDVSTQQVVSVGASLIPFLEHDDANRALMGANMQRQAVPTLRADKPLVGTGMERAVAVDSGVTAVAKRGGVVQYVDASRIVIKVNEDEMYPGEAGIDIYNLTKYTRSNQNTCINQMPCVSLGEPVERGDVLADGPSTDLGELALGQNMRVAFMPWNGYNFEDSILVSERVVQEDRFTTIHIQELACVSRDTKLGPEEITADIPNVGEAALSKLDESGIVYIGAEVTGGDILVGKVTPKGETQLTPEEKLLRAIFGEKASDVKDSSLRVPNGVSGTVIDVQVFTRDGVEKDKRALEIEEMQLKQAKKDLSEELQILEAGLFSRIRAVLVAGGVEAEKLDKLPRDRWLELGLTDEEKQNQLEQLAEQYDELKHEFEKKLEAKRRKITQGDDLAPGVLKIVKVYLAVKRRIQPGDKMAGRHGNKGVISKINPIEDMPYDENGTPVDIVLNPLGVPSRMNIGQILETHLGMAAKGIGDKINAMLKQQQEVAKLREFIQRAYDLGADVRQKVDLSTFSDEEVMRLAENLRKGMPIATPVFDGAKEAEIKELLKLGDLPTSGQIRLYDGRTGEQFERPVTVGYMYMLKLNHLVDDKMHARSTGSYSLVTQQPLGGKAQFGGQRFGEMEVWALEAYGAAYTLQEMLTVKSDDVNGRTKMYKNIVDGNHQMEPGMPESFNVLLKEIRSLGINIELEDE
AP complement: orthogonal test for alternative complement pathway inhibitors. Human serum alternative complement pathway, LPS-coated ELISA, C3 deposition; tested in compound mixtures. inhibition, % at 5 µM. 0.08% of 62,000 active. AID 1235;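 active means inhibition above 30% in each of the two pooled mixtures holding the compound, so the lower value exceeds 30%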;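 further: 0% = serum in Mg-EGTA without compound and 100% = EDTA serum blank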
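Assay system: Human serum alternative complement pathway, C3 deposition on LPS-coated wells | Incubation: 1 h serum-compound exposure at 37 °C | Doses: 5 µM per compound in ten-compound mixtures | Read-out: Percent inhibition | Technique: ELISA with HRP anti-human C3 antibody, TMB substrate, absorbance 450 nm | Replication: Two pool placements per compound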
RORa activator: RORA (human) activation | P35398 | CHO-K1 Gal4-RORA LBD luciferase reporter, luminescence; percent increase over mock-subtracted basal signal | activation, % at 10 µM | 1.5% of 65,000 active | AID 560;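 active means activation above the mean of all tested compounds plus 3 SD, cut at about 49% in these data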;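 further: 0% = DMSO-treated RORA cells and 100% = added signal equal to DMSO minus mock-transfected cells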
SF-1 act: activators of human nuclear receptor SF-1; Q13285; CHO-K1 Gal4-SF-1 LBD luciferase reporter; % increase over DMSO SF-1-specific signal; activation, % at 10 µM; 1.9% of 65,000 active;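 active means activation above the mean activation of all tested compounds plus 3 SD, cut at about 50% in these data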
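Test system: CHO-K1 cells with Gal4–hSF-1 LBD chimera plus Gal4-driven luciferase; Input: 4,000 cells/well; Compound: 10 µM only; Times: 20 h compound treatment, 37 °C; Measured by: steady-glow luciferase luminescence, read after 15 min reagent incubation; Measure: percent activation versus DMSO; Control set: DMSO and mock-transfected background; Replicates: one test per compound.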
MT1-MMP txn act: MT1-MMP promoter transcription activation | 0.16% of 86,000 active | HT1080 MT1-MMP promoter luciferase reporter, luminescence, overnight; hits give high values | activation factor at 10 µM;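 active means activation factor of at least 2 for MT1-MMP transcription at 10 µM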
TNAP act mid DEA: activates human TNAP at intermediate phosphate acceptor concentration. activation factor at 20 µM. 64,000 tested, under 10 active. purified TNAP, CDP-star luminescence, 100 mM DEA, 30 min; hits give high values; scale: 0 levamisole-inhibited, 1 vehicle-only enzyme. P05186. AID 813;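 active means activation factor of at least 2 at 20 µM, relative to controls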
* hit, by the source's call; / = no result given.

SMILES	E coli RNAP	AP complement	RORa activator	SF-1 act	MT1-MMP txn act	TNAP act mid DEA
CCOc1ccc(-n2c3nc4ccccc4nc3c3c(=O)n(Cc4ccco4)cnc32)cc1	22*	12	0	-11	1	0.8
O=C(Nc1ccncc1)Nc1ccccn1	9	-3	-2	6	1.4	0.9
COC(=O)[C@@H]1C[C@H]1[C@@H](NC(=O)c1cccnc1)c1ccccc1	/	/	/	/	1.2	/
CN(C)c1ccc(C(=O)OCC(=O)c2cccs2)cc1	4	7	7	52*	1.2	0.9
Cc1c(NS(=O)(=O)c2ccccc2)cc(Cl)c(O)c1C	26*	19	/	/	1	0.8
Nc1nc2c(s1)CCc1c-2cnn1-c1ccccc1	4	11	17	91*	1.3	0.9
CCOC(=O)c1sc(Nc2nc3c(OC)cccc3s2)nc1C	-34	6	11	64*	1.6	0.9
CN(CC(=O)Nn1cnnc1)S(=O)(=O)c1ccccc1	/	/	/	/	1.2	/
Fc1cc(F)c2nc(N3CCCCC3)sc2c1	6	19	32	65*	1.7	0.9
Cc1occc1C(=O)Nc1ccccc1NC(=O)c1ccoc1C	8	7	-28	20	1.2	1
Cc1c(C(=O)Nc2cccc3cccnc23)oc2ccccc12	4	-11	-2	18	1.6	0.9
COc1ccc(/C(O)=C2/C(=O)C(=O)N(CCCN(C)C)C2c2ccco2)cc1Cl (stereo not drawn)	6	-3	-8	3	1	0.8
CCOC(=O)c1sc(-c2ccc(OC)cc2)cc1N	1	14	44	62*	1.5	0.8
Cc1nn(-c2ccccc2)c2sc(C(=O)N3CCOCC3)cc12	1	6	58*	94*	1.9	0.9
CSc1ccc(CNc2ccccn2)cc1	2	20	61*	17	1.5	0.9
COc1ccc(-c2cc(C(=O)N3CCN(Cc4ccccc4)CC3)no2)cc1OC	10	-3	11	-8	1.1	0.8
Cn1cccc1-c1nc2ccc(NC(=O)c3ccco3)cc2[nH]1	6	15	5	17	1.5	1
Cc1ccc2c(CC(=O)Nc3sccc3C(N)=O)coc2c1	/	10	45	87*	1.8	0.8
COc1ccc(Cc2nnc(NC(=O)c3cccs3)s2)cc1	5	2	51*	15	1.1	0.9
CCN(CC)S(=O)(=O)c1cc(C(=O)Nc2ccc(Cl)cn2)ccc1C	/	13	47	61*	0.9	0.9
COc1ccc(-n2ncc3c(NCc4ccco4)ncnc32)cc1	4	2	62*	69*	1.5	0.9
Cc1cccc(OCc2nnc(SCc3cc(=O)n4cc(Br)ccc4n3)o2)c1	2	18	4	-6	1.2	0.9
CCOC(=O)c1[nH]c(C)c(C(=O)Nc2ccc3c(c2)OCCO3)c1C	5	7	39	1	1.3	0.9
COC(=O)C1C(=O)c2c([nH]c(C(=O)OC3CCCCC3)c2C)CC1C (stereo not drawn)	14	12	77*	21	1.3	1
COc1ccc2c(c1OC)C(=O)N(c1ccccn1)C2	6	10	52*	69*	1.2	1
SMILES	E coli RNAP	AP complement	RORa activator	SF-1 act	MT1-MMP txn act	TNAP act mid DEA
Cc1nc2ccc(NC(=O)Cc3cccs3)cc2s1	12	1	53*	80*	1.4	0.9
CC(C)N1C(=O)CC(Nc2ccc(N3CCOCC3)cc2)C1=O (stereo not drawn)	/	/	/	/	1.2	/
C=CCn1c(C)cc(C(=O)CSc2n[nH]c(N)n2)c1C	/	/	/	/	1.4	/
Cc1ccc(Cn2nnc3c(=O)n(CC(=O)c4ccccc4)cnc32)cc1	3	11	-18	21	1	0.9
CC1(C)CC(=O)C(C=Nc2ccc3cn[nH]c3c2)=C(O)C1	6	3	-11	24	1.3	0.9
CCNc1nc(NC(C)C)nc(OCCNS(=O)(=O)c2cc(C)ccc2C)n1	8	32*	20	4	1	0.9
CC(=O)Nc1ccc2nc(-c3ccncc3)[nH]c2c1	/	/	/	/	0.9	/
Cc1cc2nc(C)c(Cc3ccccc3)c(=O)n2[nH]1	-10	11	-13	-6	1.1	0.9
Cc1cccc(-c2c3c(=O)n(C)c(=O)n(C)c3c3cccnn23)c1	-2	16	-9	-8	1.3	0.9
Cc1nc(NC2=NCN(CC3CCCO3)CN2)nc2ccccc12 (stereo not drawn)	6	11	-19	5	0.8	0.9
CC1(C)CC(=O)C2=C(C1)Nc1ccccc1N=C2	3	14	42	58*	1.5	0.8
Cc1ccc(CNC(=O)CCSCCC(=O)NCc2ccc(C)cc2)cc1	/	/	/	/	1.1	/
O=C(c1ccc(-c2nnc(-c3ccccc3)o2)cc1)N1CCCCCC1	4	4	60*	1	1.2	1
C#CCn1c(=NC(=O)CSCC(=O)N2CCOCC2)sc2ccccc21	/	/	-20	0	1.1	/
Cc1c(C(=O)Nc2cnccn2)oc2ccccc12	1	5	45	56*	1.2	1
Cc1cc(N2CCCCC2)n2ncc(-c3ccc(Cl)cc3)c2n1	/	-8	87*	62*	1.9	0.9
CCN(CC)C(=O)CSC1=C(C#N)C(c2cccs2)C=C(C)N1 (stereo not drawn)	3	/	-11	-2	1.2	0.9
O=C(Nc1ccc2c(c1)OCCO2)c1c(F)cccc1F	10	3	47	56*	0.8	0.9
CCOc1ccc(OCC)c(NC(=O)CSc2nc3c(c(=O)n(C)c(=O)n3C)n2C(C)C)c1	9	34	17	101*	1.1	0.9
O=C(CSc1nnc(COc2ccccc2Cl)o1)NC(=O)NC1CCCC1	7	13	-15	-5	1.7	/
COC(=O)c1cccc(C(=O)Nc2cnc3ccccc3c2)n1	2	16	43	97*	1.4	1
CCOc1nc(Nc2ccc(-c3nc4ccccc4o3)cc2)nc(N2CCOCC2)n1	-1	6	-20	4	1	0.9
CC(C)N(CCCNC(=O)C1CCN(S(=O)(=O)N2CCOCC2)CC1)Cc1ccccc1	6	5	-16	12	1	0.9
CC1CCN(C(=O)CSc2nnc(CSc3ncccn3)n2C)CC1	5	20	-2	14	1	1
CSc1ccc(-c2nnn(Cc3ccc(Br)cc3)n2)cc1	/	/	/	/	1.3	/
COc1cccc(C(c2sc3nc(C)nn3c2O)N2CCc3ccccc3C2)c1 (stereo not drawn)	8	-1	7	0	1	1.1
CCCn1c(SCC(=O)Nc2nnc(CC)s2)nc2c1c(=O)n(C)c(=O)n2C	0	13	-9	3	1.1	1
Cc1ccc(-n2nnc3ccccc3c2=O)cc1C	0	14	28	54*	1.4	0.9
CCOc1ccc2nc(N3CCC(C(=O)Nc4nnc(CC)s4)CC3)sc2c1	5	18	46	67*	1.3	0.9
COc1cccc(NC(=O)Cn2cnc3sc(C)c(S(=O)(=O)N4CCCCC4)c3c2=O)c1	/	/	/	/	1.1	/

Bioassay records deposited in PubChem by several laboratories.
